Results published in ChEMBL document CHEMBL3784931, “Synthesis and evaluation of novel angiotensin II receptor 1 antagonists as anti-hypertension drugs” (Bioorg Med Chem, 2016).
Calls of active or inactive are those of the source. No cut-off for these calls is given here.

What was measured:
[1] = Elimination rate constant in Wistar rat kidney at 10 mg/kg, po after 0.5 to 72 hrs by HPLC analysis; format: ADME, organism-based
Method in brief: (§1)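 Wistar rats were dosed orally and killed by abdominal aorta transection at 0.5, 1, 2, 4, 6, 8, 12, 24, 48 and 72 h. Organs were excised at once, minced and homogenized at 4 °C in normal saline to a 25% (w/v) homogenate. After spinning at 3000 × g, 4 °C, 10 min, supernatants were analysed by HPLC. Values are mean ± SEM, n = 5 per point.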

[2] = Terminal half life in Wistar rat kidney at 10 mg/kg, po after 0.5 to 72 hrs by HPLC analysis; format: ADME, organism-based; conditions: read-out: beta t1/2 (converted); method in brief: as §1
[3] = tested on: Kidney; test: AUC (0 to 72 hrs) in Wistar rat kidney at 10 mg/kg, po by HPLC analysis; format: ADME, organism-based; design: dose 10 mg/kg, time < 72 hr, route oral; conditions: in vivo; method in brief: as §1
[4] = Tmax in Wistar rat brain at 10 mg/kg, po after 0.5 to 72 hrs by HPLC analysis; format: ADME, organism-based; method in brief: as §1
[5] = Cmax in Wistar rat brain at 10 mg/kg, po after 0.5 to 72 hrs by HPLC analysis; format: ADME, organism-based; design: dose 10 mg/kg, route oral; method in brief: as §1
[6] = Elimination rate constant in Wistar rat brain at 10 mg/kg, po after 0.5 to 72 hrs by HPLC analysis; format: ADME, organism-based; method in brief: as §1
[7] = Terminal half life in Wistar rat brain at 10 mg/kg, po after 0.5 to 72 hrs by HPLC analysis; format: ADME, organism-based; conditions: read-out: beta t1/2 (converted); method in brief: as §1
[8] = tested on: Brain; test: AUC (0 to 72 hrs) in Wistar rat brain at 10 mg/kg, po by HPLC analysis; format: ADME, organism-based; design: dose 10 mg/kg, time < 72 hr, route oral; conditions: in vivo; method in brief: as §1
[9] = Tmax in Wistar rat stomach at 10 mg/kg, po after 0.5 to 72 hrs by HPLC analysis; format: ADME, organism-based; method in brief: as §1
[10] = Cmax in Wistar rat stomach at 10 mg/kg, po after 0.5 to 72 hrs by HPLC analysis; format: ADME, organism-based; design: dose 10 mg/kg, route oral; method in brief: as §1
[11] = Elimination rate constant in Wistar rat stomach at 10 mg/kg, po after 0.5 to 72 hrs by HPLC analysis; format: ADME, organism-based; method in brief: as §1
[12] = Terminal half life in Wistar rat stomach at 10 mg/kg, po after 0.5 to 72 hrs by HPLC analysis; format: ADME, organism-based; conditions: read-out: beta t1/2 (converted); method in brief: as §1
[13] = tested on: Stomach; test: AUC (0 to 72 hrs) in Wistar rat stomach at 10 mg/kg, po by HPLC analysis; format: ADME, organism-based; design: time < 72 hr, dose 10 mg/kg, route oral; conditions: in vivo; method in brief: as §1
[14] = Acute toxicity in ICR mouse assessed as mortality at 1200 mg/kg, ig administered daily for 2 weeks measured during compound dosing; format: organism-based; conditions: in vivo, po
Method in brief: (§2)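 ICR mice, sixty in total, half male and half female, 20 ± 2 g. Intragastric dosing at 1200, 1600, 2133.3, 2844.40, 5056.79 or 6742.38 mg/kg. Animals watched daily over two weeks for survival and physiological abnormalities or untoward reactions. Percent mortality recorded per dose group.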

[15] = Acute toxicity in ICR mouse assessed as mortality at 1600 mg/kg, ig administered daily for 2 weeks measured during compound dosing; format: organism-based; conditions: in vivo, po; method in brief: as §2
[16] = Acute toxicity in ICR mouse assessed as mortality at 2133.30 mg/kg, ig administered daily for 2 weeks measured during compound dosing; format: organism-based; conditions: in vivo, po, 2133.3 mg/kg; method in brief: as §2
[17] = Acute toxicity in ICR mouse assessed as mortality at 2844.40 mg/kg, ig administered daily for 2 weeks measured during compound dosing; format: organism-based; conditions: in vivo, po, 2844.4 mg/kg; method in brief: as §2
[18] = Acute toxicity in ICR mouse assessed as mortality at 5056.79 mg/kg, ig administered daily for 2 weeks measured during compound dosing; format: organism-based; conditions: in vivo, po; method in brief: as §2
[19] = Acute toxicity in ICR mouse assessed as mortality at 6742.38 mg/kg, ig administered daily for 2 weeks measured during compound dosing; format: organism-based; conditions: in vivo, po; method in brief: as §2
[20] = Acute toxicity in ICR mouse assessed as mortality administered intragastrically daily for 2 weeks measured during compound dosing; format: organism-based; conditions: in vivo, po
Method in brief: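 Sixty normal ICR mice (half male, half female, 20 ± 2 g) given intragastric doses of 1200, 1600, 2133.3, 2844.40, 5056.79 and 6742.38 mg/kg. Survival checked daily for two weeks.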

[21] = tested on: Mus musculus; test: Acute toxicity in ICR mouse assessed as skin changes at 1200 mg/kg, ig administered daily for 2 weeks measured during compound dosing; format: organism-based; conditions: in vivo, po, 336 h; method in brief: as §2
[22] = tested on: Mus musculus; test: Acute toxicity in ICR mouse assessed as mobility at 1200 mg/kg, ig administered daily for 2 weeks measured during compound dosing; format: organism-based; conditions: in vivo, po, 336 h; method in brief: as §2
[23] = tested on: Mus musculus; test: Acute toxicity in ICR mouse assessed as aggressiveness at 1200 mg/kg, ig administered daily for 2 weeks measured during compound dosing; format: organism-based; conditions: in vivo, po, 336 h; method in brief: as §2
[24] = tested on: Mus musculus; test: Acute toxicity in ICR mouse assessed as respiratory movements at 1200 mg/kg, ig administered daily for 2 weeks measured during compound dosing; format: organism-based; conditions: in vivo, po, 336 h; method in brief: as §2
[25] = tested on: Mus musculus; test: Acute toxicity in ICR mouse assessed as hyperthyroidism at 1600 to 6742.38 mg/kg, ig administered daily for 2 weeks measured 5 hrs post last dose; format: organism-based; conditions: in vivo, po; method in brief: as §2
[26] = tested on: Mus musculus; test: Acute toxicity in ICR mouse assessed as change in body weight at 1200 to 6742.38 mg/kg, ig administered daily for 2 weeks during compound dosing; format: organism-based; conditions: in vivo, po, 336 h
Method in brief: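 Male and female ICR mice (20 ± 2 g) received intragastric doses of 1200–6742.38 mg/kg. Body weight of surviving mice compared after two weeks of observation.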

[27] = tested on: Mus musculus; test: Acute toxicity in ICR mouse assessed as obvious untoward reaction at 1200 to 6742.38, ig administered daily for 2 weeks during compound dosing; format: organism-based; conditions: in vivo, po, 336 h; method in brief: as §2
[28] = tested on: Mus musculus; test: Acute toxicity in ICR mouse assessed as pathological changes in organs and tissues at 1200 to 6742.38, ig administered daily for 2 weeks measured on 15th day; format: organism-based; conditions: in vivo, po, 336 h
Method in brief: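 ICR mice of both sexes (20 ± 2 g) dosed intragastrically at 1200–6742.38 mg/kg and observed for two weeks. Surviving mice then dissected and examined with the naked eye.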

[29] = tested on: Rattus norvegicus; test: Antihypertensive activity in spontaneous hypertensive rat model assessed as reduction in mean blood pressure at 10 mg/kg, po administered for 12 hrs; format: functional, organism-based
Method in brief: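 Male SHRs were randomized, n = 6 per group. Compound was suspended in DMSO/oleic acid (1:4) and given by oral gavage; vehicle controls got the same volume of solvent. SBP and DBP were recorded in conscious animals by noninvasive tail-artery manometry. MBP = (SBP − DBP)/3 + DBP. Data are mean ± SEM, with p < 0.05 taken as significant.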

[30] = tested on: Rattus norvegicus; test: Effect on heart rate in spontaneous hypertensive rat model at 10 and 15 mg/kg, po; format: ADME, organism-based; conditions: in vivo
[31] = tested on: Mus musculus; test: Acute toxicity in ICR mouse assessed as mortality at 1200 to 6742.38 mg/kg, ig administered daily for 2 weeks during compound dosing; format: organism-based; conditions: in vivo, po, 336 h; method in brief: as §2

## CCCCc1nc(Cl)c(C(=O)O)n1Cc1ccc(-c2ccccc2-c2noc(=O)[nH]2)cc1
[1]
  k el: 1.11e-05 s⁻¹
[2]
  half-life: 15.6 h
[3]
  AUC: 202.97 ng·h/g
[4]
  Tmax: 2 h
[5]
  Cmax: 5.8 ng/g
[6]
  k el: 1.14e-05 s⁻¹
[7]
  half-life: 16.9 h
[8]
  AUC: 123.07 ng·h/g
[9]
  Tmax: 0.5 h
[10]
  Cmax: 8.91 ng/g
[11]
  k el: 1.39e-05 s⁻¹
[12]
  half-life: 15.1 h
[13]
  AUC: 221.03 ng·h/g
[14]
  mortality at 336 h: 0%
[15]
  mortality at 336 h: 10%
[16]
  mortality at 336 h: 20%
[17]
  mortality at 336 h: 40%
[18]
  mortality at 336 h: 90%
[19]
  mortality at 336 h: 100%
[20]
  LD50 at 336 h: 2970 mg/kg
[21]
  Activity: Non-toxic
[22]
  Activity: Non-toxic
[23]
  Activity: Non-toxic
[24]
  Activity: Non-toxic
[25]
  Activity: Toxic
[26]
  Activity: Non-toxic
[27]
  Activity: Non-toxic
[28]
  Activity: Non-toxic
[29]
  Activity: Active
[30]
  Activity: Non-toxic
[31]
  Activity: Toxic
